In ChEMBL document CHEMBL1153230, “Synthesis and evaluation of 3-amino-6-aryl-pyridazines as selective CB(2) agonists for the treatment of inflammatory pain” (Bioorg Med Chem Lett, 2010):
≈ marks a conversion by molar mass, not a printed value. Calls of active or inactive are those of the source. The calls are words filed in the database; no cut-off is given here.

Columns and labels:
Cannabinoid receptor 2 [1] = biological target: T1, Cannabinoid receptor 2 (Homo sapiens, UniProt P34972); assay: Agonist activity at human CB2 receptor; assay type: functional
How it was run: (§1)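 Agonist pEC50 and efficacy at human receptor. Efficacy is expressed as a percentage relative to HU210 efficacy. Values are the mean of at least two determinations.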

Cannabinoid receptor 2 [2] = biological target: T1, Cannabinoid receptor 2; assay: Agonist activity at human CB2 receptor relative to HU210; assay type: functional; how it was run: as §1
Cannabinoid receptor 1 [3] = biological target: T2, Cannabinoid receptor 1 (Homo sapiens, UniProt P21554); assay: Agonist activity at human CB1 receptor; assay type: functional; how it was run: as §1
Cannabinoid receptor 1 [4] = biological target: T2, Cannabinoid receptor 1; assay: Agonist activity at human CB1 receptor relative to HU210; assay type: functional; how it was run: as §1
Cannabinoid receptor 1 [5] = biological target: T2, Cannabinoid receptor 1; assay: Agonist activity at human CB1 receptor up to 30 uM; assay type: functional
How it was run: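 Human CB1 receptor agonist assay, tested at concentrations up to 30 µM (method per cited reference). Potency reported as pEC50. Efficacy is expressed as a percentage of the efficacy of the full agonist HU210. Values are the mean of at least two determinations.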

[6] = Aqueous solubility of the compound; assay type: physicochemical
[7] = Blood clearance in rat at 1 mg/kg, iv; assay type: ADME, organism-based; design: dose 1 mg/kg, route intravenous
How it was run: (§2)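 Rats given an intravenous infusion at a target dose of 1 mg free base/kg for pharmacokinetic parameters.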

[8] = Volume of distribution at steady state in rat at 1 mg/kg, iv; assay type: ADME, organism-based; design: dose 1 mg/kg, route intravenous; details: in vivo, read-out: Vdss; how it was run: as §2
[9] = Half life in rat at 1 mg/kg, iv; assay type: ADME, organism-based; design: dose 1 mg/kg, route intravenous; details: in vivo; how it was run: as §2
[10] = Cmax in rat at 3 mg/kg, po; assay type: ADME, organism-based; design: dose 3 mg/kg, route oral; details: in vivo
How it was run: (§3)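 Rats given a single oral dose by gastric gavage, formulated in 1% (w/v) aqueous methylcellulose, at a target dose of 3 mg/kg free base, for pharmacokinetic parameters.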

[11] = Tmax in rat at 3 mg/kg, po; assay type: ADME, organism-based; design: dose 3 mg/kg, route oral; details: in vivo; how it was run: as §3
[12] = Oral bioavailability in rat at 3 mg/kg; assay type: ADME, organism-based; details: in vivo; how it was run: as §3
[13] = Drug level in rat blood at 1 mg/kg, po after 1 hr; assay type: ADME, organism-based; design: dose 1 mg/kg, route oral
How it was run: (§4)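 Rat blood and brain tissue samples taken from FCA weight-bearing study animals 1 h after a 1 mg/kg oral dose. Compound concentrations measured in each; brain:blood ratio derived from the two concentrations.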

[14] = Drug level in rat brain at 1 mg/kg, po after 1 hr; assay type: ADME, organism-based; design: dose 1 mg/kg, route oral; details: read-out: Drug uptake; how it was run: as §4
[15] = Ratio of drug level in brain to blood in rat at 1 mg/kg, po; assay type: ADME, organism-based; design: dose 1 mg/kg, route oral; how it was run: as §4
Rattus norvegicus = assay: Toxicity in rat assessed as induction of hypothermia up to 300 mg/kg po; assay type: organism-based; design: dose 300 mg/kg, route oral; details: in vivo
[16] = Cmax in rat brain at 6.6 uM; assay type: ADME, organism-based; design: dose 6.6 uM

T2 sequence (P21554 whole entry): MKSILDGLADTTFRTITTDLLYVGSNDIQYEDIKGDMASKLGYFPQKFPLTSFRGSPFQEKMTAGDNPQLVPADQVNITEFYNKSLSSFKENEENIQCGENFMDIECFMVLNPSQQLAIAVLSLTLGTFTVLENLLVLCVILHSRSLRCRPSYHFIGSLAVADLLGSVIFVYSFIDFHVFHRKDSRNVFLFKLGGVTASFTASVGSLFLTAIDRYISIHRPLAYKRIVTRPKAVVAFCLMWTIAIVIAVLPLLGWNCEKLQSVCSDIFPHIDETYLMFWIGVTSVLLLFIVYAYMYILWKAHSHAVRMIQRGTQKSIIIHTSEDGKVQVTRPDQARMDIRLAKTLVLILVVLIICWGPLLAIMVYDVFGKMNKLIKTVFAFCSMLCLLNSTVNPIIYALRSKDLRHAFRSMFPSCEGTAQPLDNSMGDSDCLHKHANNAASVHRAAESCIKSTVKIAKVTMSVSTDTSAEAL
T1 sequence (P34972 whole entry): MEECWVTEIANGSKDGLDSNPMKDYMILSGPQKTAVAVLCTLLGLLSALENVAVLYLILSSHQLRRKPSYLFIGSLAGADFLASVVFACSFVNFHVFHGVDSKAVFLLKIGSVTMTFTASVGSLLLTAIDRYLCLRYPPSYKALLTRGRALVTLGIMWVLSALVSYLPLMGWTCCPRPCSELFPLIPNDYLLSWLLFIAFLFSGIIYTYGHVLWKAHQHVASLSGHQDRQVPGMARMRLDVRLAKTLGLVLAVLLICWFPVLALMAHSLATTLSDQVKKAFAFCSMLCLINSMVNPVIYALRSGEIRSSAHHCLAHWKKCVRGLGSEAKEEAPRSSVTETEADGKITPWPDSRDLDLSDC

Row | Compound | EC50 (Cannabinoid receptor 2 [1]) | Efficacy (Cannabinoid receptor 2 [2]) | EC50 (Cannabinoid receptor 1 [3]) | also measured
1 | C[C@@H]1CC[C@H](C)N1c1ccc(-c2cccc(Cl)c2Cl)nn1 | 1.26 nM | 83% | 2510 nM | Efficacy (Cannabinoid receptor 1 [4]): 57%
2 | Clc1cccc(-c2ccc(N3CCOCC3)nc2)c1Cl |  |  |  | Activity (Cannabinoid receptor 1 [5]): inactive
3 | COc1ccc(-c2ccc(N3CCOCC3)nn2)c(Cl)c1 | > 31600 nM |  | > 31600 nM | 
4 | Clc1cccc(-c2cnc(N3CCOCC3)nc2)c1Cl | 200 nM | 67% |  | Activity (Cannabinoid receptor 1 [5]): inactive
5 | Clc1cccc(-c2ccc(N3CCOCC3)nn2)c1Cl | 79.4 nM | 76% | > 31600 nM | Activity (Cannabinoid receptor 1 [5]): inactive; solubility [6]: 6 µg/mL (≈ 19.3 µM)
6 | Clc1cccc(-c2cnc(N3CCOCC3)nn2)c1Cl | 100 nM | 78% |  | Activity (Cannabinoid receptor 1 [5]): inactive
7 | FC(F)(F)Oc1ccccc1-c1ccc(N2CCOCC2)nn1 | 1260 nM | 55% | > 31600 nM | 
8 | Clc1cccc(-c2cnc(N3CCOCC3)cn2)c1Cl | 39.8 nM | 89% |  | Activity (Cannabinoid receptor 1 [5]): inactive; solubility [6]: 1 µg/mL (≈ 3.22 µM)
9 | C[C@@H]1CC[C@H](C)N1c1ccc(-c2cncc3ccccc23)nn1 | 10 nM | 85% | 7940 nM | Efficacy (Cannabinoid receptor 1 [4]): 71%; clearance [7]: 57 mL/min/kg; Vd [8]: 1.7 L/kg; half-life [9]: 18 min; Cmax [10]: 340 nM; Tmax [11]: 54 min; bioavailability [12]: 26%; concentration at 1 h [13]: 300 nM; concentration at 1 h [14]: 500 nM; Kp [15]: 1; Activity (Rattus norvegicus): Toxic; Cmax at 6.6 µM [16]: 11000 nM
10 | Cc1ccccc1-c1ccc(N2CCOCC2)nn1 | 7940 nM | 38% | > 31600 nM | 
11 | Clc1cccc(-c2ncc(N3CCOCC3)cn2)c1Cl | 50.1 nM | 92% |  | Activity (Cannabinoid receptor 1 [5]): inactive; solubility [6]: < 1 µg/mL
12 | Clc1ccccc1-c1ccc(N2CCOCC2)nn1 | 1580 nM | 77% | > 31600 nM | 
13 | Clc1cccc(-c2ccc(N3CCOCC3)cc2)c1Cl | 39.8 nM | 86% |  | Activity (Cannabinoid receptor 1 [5]): inactive
14 | FC(F)(F)c1cccc(-c2ccc(N3CCOCC3)nn2)c1C(F)(F)F | 158 nM | 75% | > 31600 nM | 
15 | C[C@@H]1C=C[C@H](C)N1c1ccc(-c2cccc(Cl)c2Cl)nn1 | 0.631 nM | 93% | 6310 nM | Efficacy (Cannabinoid receptor 1 [4]): 21%
16 | Clc1cccc(-c2ccc(N3CCCCC3)nn2)c1Cl | 6.31 nM | 86% | > 31600 nM | 
17 | c1ccc(COc2cccc(-c3ccc(N4CCOCC4)nn3)c2)cc1 | > 31600 nM |  | > 31600 nM | 
18 | C[C@@H]1CC[C@H](C)N1c1ccc(-c2cccc3cccnc23)nn1 | 79.4 nM | 82% | > 31600 nM | 

Row | Compound | EC50 (Cannabinoid receptor 2 [1]) | Efficacy (Cannabinoid receptor 2 [2]) | EC50 (Cannabinoid receptor 1 [3]) | also measured
19 | C[C@@H]1CC[C@H](C)N1c1ccc(-c2cc3ccccc3o2)nn1 | 158 nM | 70% | > 31600 nM | 
20 | C[C@@H]1CC[C@H](C)N1c1ccc(-c2c[nH]c3ccccc23)nn1 | 251 nM | 61% | > 31600 nM | 
21 | Clc1ccc(Cl)c(-c2ccc(N3CCOCC3)nn2)c1 | 398 nM | 39% | > 31600 nM | 
22 | O=S1(=O)CCN(c2ccc(-c3cccc(Cl)c3Cl)nn2)CC1 | 631 nM | 89% | > 31600 nM | 
23 | Cc1ccc(-c2ccc(N3CCOCC3)nn2)c(Cl)c1 | > 31600 nM |  | > 31600 nM | 
24 | Clc1cccc(-c2ccc(N3CCCC3)nn2)c1Cl | 25.1 nM | 56% | > 31600 nM | 
25 | FC(F)(F)c1ccccc1-c1ccc(N2CCOCC2)nn1 | 1260 nM | 78% | > 31600 nM | 
26 | Clc1cccc(-c2ccc(NC3CCOCC3)nn2)c1Cl | > 31600 nM |  | > 31600 nM | 
27 | C[C@@H]1CC[C@H](C)N1c1ccc(-c2cccc3cnccc23)nn1 | 39.8 nM | 93% | 20000 nM | Efficacy (Cannabinoid receptor 1 [4]): 52%
28 | Cc1cccc(-c2ccc(N3CCOCC3)nn2)c1C | 2000 nM | 71% | > 31600 nM | 
29 | c1ccc(COc2ccccc2-c2ccc(N3CCOCC3)nn2)cc1 | 631 nM | 45% | 3980 nM | Efficacy (Cannabinoid receptor 1 [4]): 11%
30 | FC1(F)CCN(c2ccc(-c3cccc(Cl)c3Cl)nn2)CC1 | 15.8 nM | 83% | > 31600 nM | 
31 | C[C@@H]1CC[C@H](C)N1c1ccc(-c2cccc3ncccc23)nn1 | 200 nM | 75% | > 31600 nM | 
32 | Clc1ccc(-c2ccc(N3CCOCC3)nn2)c(Cl)c1 | > 31600 nM |  | > 31600 nM | 
33 | Clc1cc(Cl)c(Cl)c(-c2ccc(N3CCOCC3)nn2)c1 | 50.1 nM | 78% | > 31600 nM | 
34 | FC(F)(F)c1cccc(-c2ccc(N3CCOCC3)nn2)c1 | 1000 nM | 15% | > 31600 nM | 
35 | COc1ccccc1-c1ccc(N2CCOCC2)nn1 | 12600 nM | 37% | > 31600 nM | 
36 | Clc1cccc(-c2ccc(NC3CCCCC3)nn2)c1Cl | 200 nM | 69% | > 31600 nM | 
